In ChEMBL document CHEMBL1145070, “Potent, small-molecule inhibitors of human mast cell tryptase. Antiasthmatic action of a dipeptide-based transition-state analogue containing a benzothiazole ketone” (J Med Chem, 2003):
Active and inactive are the calls of the source.

Columns and labels:
[1] = biological target: T1, Tryptase beta-1 (Homo sapiens, UniProt Q15661); assay: In vitro inhibition of human Tryptase beta.
Target sequence in this assay (Q15661 whole entry): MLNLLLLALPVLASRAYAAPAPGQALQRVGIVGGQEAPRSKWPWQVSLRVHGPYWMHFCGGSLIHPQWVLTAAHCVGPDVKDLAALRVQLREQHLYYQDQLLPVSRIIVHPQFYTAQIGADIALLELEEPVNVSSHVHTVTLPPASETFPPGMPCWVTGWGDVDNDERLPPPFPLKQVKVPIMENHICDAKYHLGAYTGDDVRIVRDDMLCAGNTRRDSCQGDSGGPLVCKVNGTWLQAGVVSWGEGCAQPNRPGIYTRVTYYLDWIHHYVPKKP

[2] = test system: Cationic trypsin (Bos taurus); assay: Beta-Trypsin inhibitory activity of compound was determined; NA= not active (<10% inhibition at 100 uM)
[3] = biological target: T1, Tryptase beta-1; assay: Inhibitory activity of compound was determined against human Tryptase beta; NA= not active (<10% inhibition at 100 uM)
How it was run: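 β-Tryptase chromogenic assay, with absorbance read at 405 nm at 37 °C for 30 min after enzyme addition. […] Percent inhibition came from initial slopes versus the no-inhibitor control, fitted with a four-parameter logistic model.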
Target sequence in this assay (Q15661 31-275 limits assumed): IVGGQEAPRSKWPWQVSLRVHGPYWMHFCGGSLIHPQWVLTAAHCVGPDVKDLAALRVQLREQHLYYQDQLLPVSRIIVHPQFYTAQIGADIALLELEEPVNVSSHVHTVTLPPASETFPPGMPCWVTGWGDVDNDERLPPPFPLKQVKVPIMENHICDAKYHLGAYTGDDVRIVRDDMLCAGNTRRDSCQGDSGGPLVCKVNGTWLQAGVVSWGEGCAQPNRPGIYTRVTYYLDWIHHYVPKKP

[4] = biological target: T1, Tryptase beta-1; assay: Inhibitory activity of compound was determined against human Tryptase beta
Target sequence in this assay (Q15661 whole entry): as the sequence (Q15661 whole entry) above

[5] = Ratio of Ki value plasmin to that of Ki value of tryptase
[6] = biological target: Thrombin & trypsin (Homo sapiens) (UniProt P00734+P07477+P07478+P35030); assay: Ratio of Ki value thrombin to that of Ki value of tryptase; type: protein assay
[7] = test system: Cationic trypsin (Bos taurus); assay: Ratio of Ki value of bovine trypsin to that of Ki value of tryptase
[8] = Ratio of Ki value kallikrein to that of Ki value of tryptase

Structure (SMILES)	Ki [1] [nM]	further results
N=C(N)NCCCC(NC(=O)C1CCCC1)C(=O)c1nc2ccccc2s1 (centres undefined)	88	–
N=C(N)NCCCCC(=O)c1nc2ccccc2s1	–	NA [2]: inactive; NA [3]: inactive
CC(=O)N1C[C@H](O)C[C@H]1C(=O)NC(CCCN)C(=O)c1nc2ccccc2s1 (some centres undefined)	90	–
CC(=O)N1CC[C@H]1C(=O)N[C@@H](CCCN=C(N)N)C(=O)c1nc2ccccc2s1	20	–
CC(=O)N1CCC[C@@H]1C(=O)N[C@@H](CCCN=C(N)N)C(=O)c1nc2ccccc2s1	14000	IC50 [4]: 2 nM
CC(=O)N1CC(=O)C[C@H]1C(=O)N[C@@H](CCCN=C(N)N)C(=O)c1nc2ccccc2s1	73	–
CC(=O)N1C[C@H](O)C[C@H]1C(=O)N[C@@H](CCCNC(=N)N)C(=O)c1nc2ccccc2s1 (stereo in doubt; (2R) 6)	380	–
N=C(N)NCCC[C@H](NC(=O)c1ccc2ccccc2c1O)C(=O)N1CCCC1C(N)=O (some centres undefined)	330	Selectivity [5]: > 3000; Selectivity [6]: 1.3; Selectivity [7]: 0.5; Selectivity [8]: > 3000
CC(=O)N[C@@H](CC(C)C)C(=O)N[C@@H](CCCN=C(N)N)C(=O)c1nc2ccccc2s1	41	–
CC(=O)N1CCC[C@H]1C(=O)N[C@@H](CCCN=C(N)N)C(=O)c1nc2ccccc2s1	19	–
N=C(N)c1ccc2nc(Cc3nc4ccc(C(=N)N)cc4[nH]3)[nH]c2c1	140	–
COS(=O)(=O)N1CCC[C@H]1C(=O)N[C@@H](CCCN=C(N)N)C(=O)c1nc2ccccc2s1	33	–
CC(=O)N1C[C@H](O)C[C@H]1C(=O)N[C@@H](CCCNC(=N)N)C(=O)c1nc2ccccc2s1 (stereo in doubt; (2S) 6)	10	–
CC(=O)N1C[C@H](O)C[C@H]1C(=O)N[C@@H](CCCNC(=N)N)C(=O)c1nc2ccccc2s1	22	–
CC(=O)N1CCC[C@H]1C(=O)NC(CCCN=C(N)N)C(O)c1nc2ccccc2s1 (some centres undefined)	–	NA [2]: inactive; NA [3]: inactive
CN[C@H](Cc1ccccc1)C(=O)N1CCC[C@H]1C(=O)N[C@@H](CCCN=C(N)N)C(=O)c1nc2ccccc2s1	6.5	–
CCCC(NC(=O)[C@@H]1C[C@@H](O)CN1C(C)=O)C(=O)c1nc2ccccc2s1 (some centres undefined)	–	NA [2]: inactive; NA [3]: inactive
CC(=O)N1C[C@H](O)C[C@H]1C(=O)NC(CCCN=C(N)N)C(=O)c1nccs1 (some centres undefined)	180	–
N=C(N)NCCC[C@H](NC(=O)[C@@H]1CCCN1Cc1ccccc1)C(=O)c1nc2ccccc2s1	250	–
CC(=O)NCC(=O)N[C@@H](CCCN=C(N)N)C(=O)c1nc2ccccc2s1	470	–
CC(=O)N1CC=C[C@H]1C(=O)N[C@@H](CCCN=C(N)N)C(=O)c1nc2ccccc2s1	38	–
